# Assay outcomes: PubChem, Johns Hopkins Ion Channel Center
# KCNQ1 inh = inhibitors of human KCNQ1 potassium channel; P51787; CHO-K1 KCNQ1, FluxOR thallium flux fluorescence; stronger effect = higher value; B-score at 10 µM; 1.3% of 310,000 active; AID 2642;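 active = compounds whose thallium flux B-score, printed positive for inhibition, exceeds three library SD while starting fluorescence stays within three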;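 also: channel opened by potassium depolarization with thallium stimulus after 20 min compound exposure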
# Kir21 block = Kir2.1 (mouse) channel inhibition; B-score at 10 µM; P35561; 0.85% of 310,000 active; HEK293-Kir2.1, FluxOR thallium flux fluorescence; stronger effect = lower value; AID 1672;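 active = fluorescence ratio B-score at or below minus 3 SD of library scores, with starting-brightness B-score within 2 SD, cut at about -4.2 in these data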;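 also: channel flux triggered by added potassium and thallium sulfate stimulus; B-score of peak minus minimum fluorescence over baseline after thallium stimulus; more negative B-score means stronger Kir2.1 block with less thallium influx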
# hERG protect = hERG (human) protection from proarrhythmic block | CHO-hERG, FluxOR thallium flux, dofetilide IC70 present | activation (rescue from dofetilide block), less the hit threshold, % at 10 µM | 0.51% of 310,000 active;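 active = activation above the mean of controls blocked by dofetilide plus 5 SD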;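 also: thallium influx through hERG after potassium depolarization seen as dye fluorescence rise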
# KCNK9 block = human KCNK9 channel inhibition. 1.2% of 310,000 active. AID 488922. HEK293 KCNK9, FluxOR thallium flux fluorescence; stronger effect = lower value. Q9NPC2. B-score at 10 µM;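 active = ratio B-score over 3 SD below the library mean, with starting fluorescence within 5 SD of its mean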;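 also: negative B-score means less thallium flux so channel inhibition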
# KCNQ1 act = human KCNQ1 channel potentiation or activation. 0.35% of 310,000 active. AID 2648. CHO-K1 KCNQ1, thallium flux FluxOR fluorescence; stronger effect = higher value. B-score at 10 µM;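 active = fluorescence ratio B-score, a plate-corrected score, at least three library SD, with initial intensity B-score within 5 SD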
#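 Assay system: stable KCNQ1 CHO-K1 line; medium: assay buffer, equal DMSO in all wells; timing: 90 min dye loading and 20 min compound exposure, both at room temperature; technique: kinetic FluxOR thallium fluorescence, 10-s 1-Hz baseline, 110-s post-stimulus read; read-out basis: B score of baseline-normalized fluorescence ratio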
# KCNK3 inh = human KCNK3 channel inhibition, primary screen; O14649; CHO-KCNK3 thallium flux, FluxOR fluorescence; stronger effect = lower value; B-score at 10 µM; 0.84% of 340,000 active; AID 602410;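 active = B-score under library mean minus 4 SD, starting fluorescence ratio at most library mean plus 5 SD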;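 also: more negative B-score means stronger inhibition of thallium flux through KCNK3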
# Target sequence (O14649 whole entry, looked up): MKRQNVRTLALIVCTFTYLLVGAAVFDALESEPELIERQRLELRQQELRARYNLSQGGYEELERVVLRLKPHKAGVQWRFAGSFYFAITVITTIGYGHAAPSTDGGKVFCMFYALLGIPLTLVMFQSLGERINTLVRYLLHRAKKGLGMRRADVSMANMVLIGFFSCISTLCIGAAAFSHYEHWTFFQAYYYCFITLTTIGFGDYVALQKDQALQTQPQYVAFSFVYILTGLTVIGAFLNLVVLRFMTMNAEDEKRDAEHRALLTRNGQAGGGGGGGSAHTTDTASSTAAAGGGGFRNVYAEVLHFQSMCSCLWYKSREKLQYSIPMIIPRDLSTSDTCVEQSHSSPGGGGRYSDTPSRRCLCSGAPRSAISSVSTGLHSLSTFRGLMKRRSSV
# KCNQ1 block val = confirmation of human KCNQ1 potassium channel inhibitors. AID 588353. KCNQ1 cell line, FluxOR thallium flux fluorescence. 93% of 1,600 active. shares compounds with KCNQ1 inh. inhibition, % at 10 µM;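 active = primary screen active, with duplicate mean exceeding buffer control mean plus 3 SD of buffer wells, cut at about 28% in these data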;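 also: 0% = buffer control ratio and 100% = XE991 inhibitor control ratio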
# CHO KCNQ1 ctr = counter-screen for KCNQ1 inhibitors: effect in parental CHO cells | 21% of 1,600 active | AID 588366 | parental CHO-K1, FluxOR thallium flux fluorescence ratio; stronger effect = lower value; zero means no signal rise above baseline | fluorescence ratio (Tl flux) at 10 µM | shares compounds with KCNQ1 inh;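 active = mean of duplicate thallium-flux fluorescence ratios in parental host cells more than 5 SD below the buffer control mean, cut at about 0.38 in these data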;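 also: ratio is peak minus minimum fluorescence divided by baseline fluorescence; actives read low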
# KCNQ1 APC inh = confirmation of human KCNQ1 potassium channel inhibitors by electrophysiology; AID 624120; KCNQ1-CHO cells, automated patch clamp current; calls only at 10 µM; shares compounds with KCNQ1 inh; 20% of 490 active;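 active = KCNQ1 current drop exceeding 3 SD of negative control wells, seen in both duplicate runs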;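 also: steady state current during a 2 s step from -80 to +40 mV; negative values mean current inhibition and positive values mean potentiation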
# KCNQ2 spec = rat KCNQ2 inhibition in KCNQ1 inhibitor specificity screen. KCNQ2 cells, FluxOR thallium flux fluorescence. 71% of 1,600 active. shares compounds with KCNQ1 inh. inhibition, % at 10 µM. AID 651746;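 active = mean percent inhibition of the KCNQ2 thallium signal more than 5 SD above the buffer-only control wells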;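 also: KCNQ2 expressed in CHO cells; 0% = buffer control wells and 100% = XE-991 inhibitor control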
# KCNQ1 KCNE1 spec = KCNQ1 inhibitor that also blocks human KCNQ1/KCNE1 channel. shares compounds with KCNQ1 inh. KCNQ1/KCNE1 cells, FluxOR thallium flux fluorescence. inhibition, % at 10 µM. 77% of 1,600 active;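 active = mean percent inhibition of duplicate wells above the buffer-only control mean plus 3 SD of those controls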;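 also: 0% = buffer only wells and 100% = XE-991 inhibitor control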
# The depositor's hits bear a star; i = inactive; nt = no result shown; + = active, no number. Most compounds without a hit are left out; they make up all but 3.7% or so of the library.
SMILES,KCNQ1 inh,Kir21 block,hERG protect,KCNK9 block,KCNQ1 act,KCNK3 inh,KCNQ1 block val,CHO KCNQ1 ctr,KCNQ2 spec,KCNQ1 KCNE1 spec,others
CCN(Cc1ccccc1)S(=O)(=O)c1ccc(C(=O)N(CCCN(C)C)c2nc3ccc(F)cc3s2)cc1,i,-0.53,-25.6,i,i,i,nt,nt,nt,nt,
CN(CCCC(=O)Nc1ccncc1)S(=O)(=O)c1ccc(Cl)cc1,i,-1.68,-10.9,i,i,i,nt,nt,nt,nt,
CCCCCCCCOC(=O)c1nc(Cl)c(Cl)c(N)c1Cl,7*,-2.38,-8.9,i,i,i,101.0*,0.46,65.0%*,126.5%*,KCNQ1 APC inh=i
O=C(COc1ccc(Br)cc1)NCCCN1CCCC1=O,nt,nt,nt,nt,nt,i,nt,nt,nt,nt,
O=C(c1cccc(S(=O)(=O)N2CCN(c3ccc(F)cc3)CC2)c1)N1CCCC(C(F)(F)F)C1 (stereo not drawn),6*,0.92,-14.1,i,i,i,94.0*,0.484,89.0%*,64.5%*,KCNQ1 APC inh=i
O=C1c2ccccc2-c2onc3ccc(N4CCCC4)c1c23,i,-1.7,-11.6,i,i,i,nt,nt,nt,nt,
O=S(=O)(Nc1nc2ccccc2nc1N1CCN(c2ccccc2)CC1)c1ccc(F)cc1,10*,-0.3,-6.4,i,i,i,78.5*,0.387,69.3%*,62.0%*,
O=S(=O)(Oc1ccc(C(=S)N2CCOCC2)cc1)c1ccc(Cl)cc1,8*,0.58,-4.4,i,i,i,85.0*,0.461,i,65.0%*,
Cc1ccc(S(=O)(=O)c2c(N)n(Cc3ccco3)c3nc4ccccc4nc23)cc1,7*,-0.49,-12.8,i,i,i,99.0*,0.376*,74.0%*,165.5%*,
O=C(Nc1cccc(-n2cnnn2)c1)c1ccncc1,i,-0.04,-5.4,i,i,i,nt,nt,nt,nt,
Cc1ccc(C)c(CN2CCC(CNC(=O)Nc3ccc(F)c(Cl)c3)CC2)c1,7*,-3.82,-16.9,i,i,i,57.5*,0.435,i,42.0%*,
CC1(C)Cc2c(C#N)c(NCC3CCCO3)nc(-c3ccco3)c2CO1 (stereo not drawn),i,0.02,-7.4,i,i,i,nt,nt,nt,nt,
COC(=O)c1onc(-c2ccccc2)c1C(=O)OC,i,1.04,-6.7,i,i,i,nt,nt,nt,nt,
CCN1C(=O)/C(=C\N2CCN(C(=O)c3ccco3)CC2)SC1=S,i,-0.35,-4.2,i,i,i,nt,nt,nt,nt,
O=C(C1COc2ccccc2O1)N1CCN(Cc2ccc(Br)cc2F)CC1 (stereo not drawn),8*,0.62,-7.5,i,i,i,60.5*,0.479,107.7%*,80.0%*,
Cc1ccc(C(=O)Nc2nc(=O)n(C(=O)CC(C)C)s2)cc1,6*,0.04,2.2,i,i,i,33.5*,0.607,i,i,
COc1ccc(F)cc1CN1CCN(c2ncnc3scc(-c4ccccc4)c23)CC1,7*,-1.3,-10.0,i,i,i,117.0*,0.406,113.7%*,153.0%*,KCNQ1 APC inh=i
CCN(CC)c1ccc(Nc2nc(N3CCOCC3)c3ccccc3n2)cc1,8*,-0.78,-14.3,i,i,i,112.5*,0.403,117.0%*,100.5%*,KCNQ1 APC inh=i
COCCNC(=O)C(c1ccc(F)cc1)N(Cc1ccccc1)C(=O)CCC(=O)Nc1ccccn1 (stereo not drawn),i,0.09,-10.5,i,i,i,nt,nt,nt,nt,
CCOc1ccccc1NC(=O)C(OC(=O)c1ccccc1)c1ccccc1 (stereo not drawn),6*,0.26,-2.1,-6.9*,i,i,89.5*,0.403,107.0%*,126.0%*,KCNQ1 APC inh=i
S=C(NCCCc1ccccc1)Nc1ccccc1Cl,7*,-0.05,-22.1,i,i,i,100.0*,0.618,60.7%*,38.0%*,KCNQ1 APC inh=i
